Compound activity: PubChem BioAssay, several laboratories
Compounds with a hit are over-represented: about 4% of the library has one in this group of screens.
KCNK3 block: human KCNK3 channel inhibition, primary screen | CHO-KCNK3 thallium flux, FluxOR fluorescence; hits give low values | O14649 | hit rate 0.84% among 340,000 | B-score at 10 µM;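 active = B-score under library mean minus 4 SD, starting fluorescence ratio at most library mean plus 5 SD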;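 also: more negative B-score means stronger inhibition of thallium flux through KCNK3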
hERG protect: compounds protecting human hERG from proarrhythmic drug block; Q12809; CHO-hERG, FluxOR thallium flux, dofetilide IC70 present; activation (rescue from dofetilide block), less the hit threshold, % at 10 µM; hit rate 0.51% among 310,000;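 active = activation above the mean of controls blocked by dofetilide plus 5 SD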;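 also: thallium influx through hERG after potassium depolarization seen as dye fluorescence rise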
PHOSPHO1 inh: PHOSPHO1 (human) inhibition; recombinant PHOSPHO1, absorbance phosphatase assay; inhibition, % at 13.3 µM; hit rate 1.1% among 290,000; Q8TCT1; in the data active = inhibition above about 60%
Target sequence (Q8TCT1 whole entry, looked up): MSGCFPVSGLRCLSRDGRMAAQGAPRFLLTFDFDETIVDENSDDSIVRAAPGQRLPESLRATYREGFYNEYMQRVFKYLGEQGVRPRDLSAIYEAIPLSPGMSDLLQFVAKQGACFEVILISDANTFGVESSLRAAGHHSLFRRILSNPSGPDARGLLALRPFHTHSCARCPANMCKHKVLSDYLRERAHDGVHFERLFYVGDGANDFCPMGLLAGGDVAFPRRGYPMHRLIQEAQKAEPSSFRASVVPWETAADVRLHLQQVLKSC
KCNK9 block: human KCNK9 channel inhibition | B-score at 10 µM | HEK293 KCNK9, FluxOR thallium flux fluorescence; hits give low values | AID 488922 | Q9NPC2 | hit rate 1.2% among 310,000;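 active = ratio B-score over 3 SD below the library mean, with starting fluorescence within 5 SD of its mean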;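 also: negative B-score means less thallium flux so channel inhibition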
Target sequence (Q9NPC2 whole entry, looked up): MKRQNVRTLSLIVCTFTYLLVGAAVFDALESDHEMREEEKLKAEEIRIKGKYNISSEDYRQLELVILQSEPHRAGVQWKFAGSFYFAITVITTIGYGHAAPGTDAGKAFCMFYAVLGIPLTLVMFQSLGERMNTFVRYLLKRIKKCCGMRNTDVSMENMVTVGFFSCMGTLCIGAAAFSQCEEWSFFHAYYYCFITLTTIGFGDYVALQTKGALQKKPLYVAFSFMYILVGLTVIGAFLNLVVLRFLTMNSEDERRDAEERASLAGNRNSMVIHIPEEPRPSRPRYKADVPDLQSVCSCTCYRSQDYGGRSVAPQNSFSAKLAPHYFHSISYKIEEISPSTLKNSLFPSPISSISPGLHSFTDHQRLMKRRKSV
KCNQ1 block: blocks the human KCNQ1 potassium channel; P51787; CHO-K1 KCNQ1, FluxOR thallium flux fluorescence; hits give high values; B-score at 10 µM; hit rate 1.3% among 310,000; AID 2642;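 active = compounds whose thallium flux B-score, printed positive for inhibition, exceeds three library SD while starting fluorescence stays within three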;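 also: channel opened by potassium depolarization with thallium stimulus after 20 min compound exposure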
KCNQ1 pot: human KCNQ1 channel potentiation or activation | hit rate 0.35% among 310,000 | CHO-K1 KCNQ1, thallium flux FluxOR fluorescence; hits give high values | AID 2648 | B-score at 10 µM;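 active = fluorescence ratio B-score, a plate-corrected score, at least three library SD, with initial intensity B-score within 5 SD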
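Doses: Single concentration per compound, DMSO matched to controls | Test system: KCNQ1-transfected CHO-K1 cells | Timing: 90 min dye loading and 20 min compound exposure, both at room temperature | Measured by: Kinetic FluxOR thallium fluorescence, 10-s 1-Hz baseline, 110-s post-stimulus read | Medium: Assay buffer with matched DMSO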
Starred values were filed as active, the others as inactive; i = inactive; · = no result shown.

SMILES | KCNK3 block | hERG protect | PHOSPHO1 inh | KCNK9 block | KCNQ1 block | KCNQ1 pot
CCn1c(O)c(N=N)c2ccccc21 | i | -7.1 | 6.5 | i | i | i
O=C(COc1coc(CN2CCN(c3ccc(F)cc3)CC2)cc1=O)NC1CCCCC1 | i | · | · | · | · | ·
NC(=O)c1cc(S(=O)(=O)Nc2cccc(Cl)c2)cs1 | i | 4.9* | 42.2 | i | i | i
CC1CCN(C(=O)CN(Cc2ccccc2)S(C)(=O)=O)CC1 | i | -1.5 | 13.9 | i | i | i
COc1ccc(NC(=S)N2CCN(S(=O)(=O)c3ccc(F)cc3)CC2)cc1 | i | -10.4 | 65.8* | i | i | i
CCCCNC(=O)COC(=O)C1CCN(S(=O)(=O)c2ccc3c(c2)OCCO3)CC1 | i | · | · | · | · | ·
COc1ccc(C(=O)NC(=S)NNC(=O)c2cccc(C)c2)cc1 | i | -4.7 | · | i | i | 62*
Oc1c(Cl)cc(Cl)cc1Sc1cc(Cl)cc(Cl)c1O | · | 43.0* | 20.7 | i | i | 105*
CC(C)Sc1nc(SCC(=O)NCc2ccco2)c2c3c(sc2n1)COC(C)(C)C3 | i | -19.2 | -5.5 | i | i | i
CN(C)S(=O)(=O)c1cccc(NC(=S)Nc2cc(Cl)cc(Cl)c2)c1 | i | -23.8 | 14.8 | i | 7* | i
COc1cc(C)ccc1OCCCOc1ccccc1Cl | i | -7.1 | 39.3 | i | i | i
Cc1ccc2nc(SCC(=O)c3c(N)n(C)c(=O)n(C)c3=O)[nH]c2c1 | i | -11.5 | -114.4 | i | i | i
CCc1c(C)sc2nc(C(C)C)nc(SCC(=O)N3CCc4ccccc4C3)c12 | · | -7.2 | 1.8 | i | 9* | i
O=C(NN=C1CCCC1)c1[nH]c2ccc(Cl)cc2c1-c1ccccc1 | i | -10.3 | 3.8 | i | 6* | i
Cc1cc(C)c2c(=O)n(CC(=O)N3CCC(Cc4ccccc4)CC3)sc2n1 | · | -4.4 | -28.4 | i | i | i
COc1ccc(N2CCN(C(=O)CCCCCn3c(=S)[nH]c4cc5c(cc4c3=O)OCO5)CC2)cc1 | i | -6.1 | 12.1 | i | i | i
CN(Cc1cnccn1)Cc1nc(Cc2ccccc2F)no1 | i | 27.9* | 26.9 | i | i | i
COc1ccc(C(C(=O)OCCN(C)C)c2ccccc2)cc1 (centres undefined) | i | -3.3 | 11.0 | -6.81* | i | i
O=S(=O)(Nc1cccc(Br)c1)c1cccc2nsnc12 | i | -4.4 | 29.5 | i | i | i
COc1ccc(C(=O)CSc2ncn[nH]2)cc1OC | i | -8.4 | 76.6* | i | i | i
CCc1nnc(NC(=O)CSc2nnc(CNc3ccc(OC)cc3)n2C)s1 | i | -7.5 | -22.7 | i | i | i
COc1cc(C(=O)Nc2nc(C)c(Cc3ccc4c(c3)OCO4)s2)cc(OC)c1OC | i | -12.4 | 74.3* | i | i | i
N#C/C(=C\N1CCOCC1)C(N)=O | i | -9.7 | 27.7 | i | i | i
C=CCSc1n[nH]c2nc3c(c(=O)n12)C1(CCCC1)Cc1ccccc1-3 | i | · | 42.2 | · | · | ·
O=c1c2c([N+](=O)[O-])cc([N+](=O)[O-])cc2sn1Cc1ccccc1 | i | -0.4 | -11.5 | i | i | i
SMILES | KCNK3 block | hERG protect | PHOSPHO1 inh | KCNK9 block | KCNQ1 block | KCNQ1 pot
c1csc(-c2nn3c(C4COc5ccccc5O4)nnc3s2)c1 (centres undefined) | i | -8.4 | 69.3* | i | i | i
Cc1ccc(NCCC(=O)c2cccc([N+](=O)[O-])c2)cc1 | i | -10.6 | -9.3 | i | 9* | i
CCSc1nnc([C@@H]2CCCN2C(=O)OC(C)(C)C)o1 | i | -3.6 | 67.4* | i | i | i
Cc1nc(N2CCOCC2)c2c(C)c(C(=O)Nc3ccc(F)cc3F)sc2n1 | i | -9.4 | -4.6 | i | i | i
Cc1cc(C)c(S(=O)(=O)NCC2CCC(C(=O)NCCCN3CCOCC3)CC2)c(C)c1 (centres undefined) | i | -6.4 | 4.7 | i | i | i
NS(=O)(=O)c1ccc(NC(=O)c2c(Cl)cccc2Cl)cc1 | i | -5.6 | 51.8 | i | i | i
Cc1cc(NC(=O)COC(=O)C2CC(=O)N(c3ccc(Br)cc3)C2)no1 (centres undefined) | i | -5.1 | 23.0 | i | i | i
COCCNC(=O)C(OC(=O)CC1Sc2ccccc2NC1=O)c1ccncc1 (centres undefined) | i | -3.8 | 10.1 | i | i | i
O=C(N/N=C/c1ccccn1)c1cc(-c2ccc(Br)cc2)nc2ccccc12 | i | -0.6 | 10.6 | i | i | 14*
Cc1[nH]nc(SCC(=O)N2CCCCCC2)c1[N+](=O)[O-] | i | -6.7 | 20.0 | i | i | i
O=C(NCc1ccccc1C(F)(F)F)C1CC(c2cc(C(F)(F)F)cc(C(F)(F)F)c2)=NO1 (centres undefined) | i | -5.6 | 44.1 | i | 6* | i
CCOc1ccccc1OCCOCCN1CCN(Cc2ccccc2)CC1 | i | -5.2 | 36.7 | i | i | i
O=C1CC2(CCCCC2)Oc2ccccc21 | i | 5.4* | · | i | i | i
CC(C)OC(=O)CSc1nnc(-c2cnccn2)n1Cc1ccco1 | i | -0.9 | 11.7 | i | i | i
CCOC(=O)c1ccc(N2CSC3=C(C#N)C(c4cccs4)CC(=O)N3C2)cc1 (centres undefined) | i | -7.2 | 93.7* | i | i | i
N#CCCNC(=O)Cn1c(COc2ccc(Cl)cc2)nc2ccccc21 | i | -7.4 | 3.5 | i | i | i
CC(=O)c1ccc(NC(=O)CCc2c(C)nn(-c3ccc(N4CCOCC4)nn3)c2C)cc1 | i | -10.8 | 32.4 | i | i | i
CCCCCc1c2c(cc(O)c1C(=O)O)OC(=O)c1c(cc(OC)cc1C(=O)CCCC)O2 | i | -31.9 | 27.7 | i | 8* | i
COc1ccc(-n2c(SCC(=O)Nc3ccc4c(c3)OCO4)nc3c(c2=O)SCC3)cc1 | i | -8.4 | 61.0* | i | i | i
CCCN1C(=O)/C(=C\C=C2\N(CC)c3ccccc3C2(C)C)SC1=S | i | -38.7 | 42.9 | i | 9* | i
Cc1nc(NC(C)c2ccccc2)c2oc3ccccc3c2n1 (centres undefined) | i | -14.8 | 8.3 | i | i | i
S=C(NCCSCc1ccc(Cl)cc1)Nc1ccccc1 | i | -16.3 | 39.3 | i | i | i
O=C(Nc1ccccn1)c1ccc(C(=O)c2ccccc2)cc1 | i | -16.1 | · | i | i | i
CCn1c(O)c(N=NC2=NC(=O)CS2)c2ccccc21 | i | 9.1* | 45.0 | i | i | i
O=C(CNC(=O)c1ccc(Br)o1)NNC(=O)c1ccc(Cl)cc1 | i | · | · | · | · | ·
